Test results as given in ChEMBL document CHEMBL1137922, “Synthesis and activity of novel analogs of hemiasterlin as inhibitors of tubulin polymerization: modification of the A segment” (Bioorg Med Chem Lett, 2004).
Calls of active or inactive are those of the source. The rule behind the calls is not given here.

Legend:
KB [1] = test: Concentration required to kill human epidermoid KBV1 cell lines containing very high levels of P-glycoprotein after 3 days of continuous exposure; format: functional, cell-based; settings: 72 h
Method in brief: (§1)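 KB-3-1, KB85 and KBV1 cells were plated at densities set to reach 60–90% confluence at analysis. Compounds were serially diluted in medium as 2× stocks and added in duplicate. After 3 days of incubation, cell survival was read by SRB assay and reported as IC50.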

Bos taurus [2] = species on record: Bos taurus; test: Percent inhibition of bovine microtubule-assisted protein (MAP) rich tubulin polymerisation at concentration of 0.3 uM; (result for 2); format: functional
Method in brief: (§2)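 Bovine MAP-rich tubulin (final 1.5 mg/mL) was prepared in cold PEM buffer (80 mM NaPIPES pH 6.9, 1 mM MgCl2, 1 mM EGTA) with 1 mM GTP and spun at 12,000g for 10 min at 4 C. It was added to duplicate compound wells (final 0.3 µM); controls held 0.3% DMSO. A340 was read every minute for 60 min at 24 C.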

KB 3-1 = test: Concentration required to kill human epidermoid KB-3-1 cell lines containing very low levels of P-glycoprotein after 3 days of continuous exposure; format: functional, cell-based; settings: KB 3-1, 72 h; method in brief: as §1
Bos taurus [3] = species on record: Bos taurus; test: Percent inhibition of bovine microtubule-assisted protein (MAP) rich tubulin polymerisation at concentration of 0.3 uM; format: functional; method in brief: as §2
KB85 (Homo sapiens) = test: Concentration required to kill human epidermoid KB85 cell lines containing moderate levels of P-glycoprotein after 3 days of continuous exposure; settings: KB85, 72 h
Mus musculus [4] = test: Minimum effective dose against Lox melanoma human xenograft models in athymic mice; format: functional
Method in brief: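 Lox melanoma cells (1.5–7 × 10^6) were injected sc into athymic mice. At 80–100 mg tumour mass, animals were randomised into groups of 5 or 10 and dosed iv in saline. Tumour length and width were measured weekly, with mass = (L·W²)/2. Relative tumour growth and %T/C were calculated.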

Mus musculus [5] = test: Minimum tolerated dose against Lox melanoma human xenograft models in athymic mice; format: functional
KB [6] = test: Concentration required to kill 50% of human epidermoid KBV1 cell lines containing very high levels of P-glycoprotein after 3 days of continuous exposure; format: functional, cell-based; settings: 72 h; method in brief: as §1
Mus musculus [7] = species on record: Mus musculus; test: Effect at 3 mpk against MX1W cell line expressing P-glycoprotein transporter in athymic mice; Active; format: functional, organism-based
Mus musculus [8] = species on record: Mus musculus; test: Effect at 3 mpk against HCT-15 cell line expressing P-glycoprotein transporter in athymic mice; inactive; format: functional, organism-based

Question: With `CN[C@H](C(=O)N[C@H](C(=O)N(C)[C@H](/C=C(\C)C(=O)O)C(C)C)C(C)(C)C)C(C)(C)c1ccc(Cl)cc1` as the compound, how does the IC50 (KB [1]) read?
Answer: Its IC50 is 53 nM.

Question: And the Inhibition (Bos taurus [2])?
Answer: The Inhibition was 96%.

Question: And the IC50 (KB 3-1)?
Answer: Its IC50 is 0.56 nM.

Question: What about the Inhibition (Bos taurus [3]) of the same compound?
Answer: The Inhibition was 95%.

Question: What about the IC50 (KB85 (Homo sapiens)) of the same compound?
Answer: The IC50 was 1.7 nM.

Question: With `CN[C@H](C(=O)N[C@H](C(=O)N(C)[C@H](/C=C(\C)C(=O)O)C(C)C)C(C)(C)C)C(C)(C)c1cccs1` as the compound, how does the IC50 (KB [1]) read?
Answer: Its IC50 is 162 nM.

Question: And the Inhibition (Bos taurus [2])?
Answer: Its Inhibition is 88%.

Question: And the MED (Mus musculus [4])?
Answer: The MED was 1 mpk.

Question: And the MTD (Mus musculus [5])?
Answer: The MTD was greater than 5 mpk.

Question: And the IC50 (KB 3-1)?
Answer: Its IC50 is 2 nM.

Question: What about the Inhibition (Bos taurus [3]) of the same compound?
Answer: Its Inhibition is 92%.

Question: What about the IC50 (KB85 (Homo sapiens)) of the same compound?
Answer: The IC50 was 3.9 nM.

Question: `CN[C@H](C(=O)N[C@H](C(=O)N(C)[C@H](/C=C(\C)C(=O)O)C(C)C)C(C)(C)C)C(C)(C)c1cc(C(F)(F)F)cc(C(F)(F)F)c1` was tested. Which IC50 (KB [1]) did it give?
Answer: The IC50 was 457 nM.

Question: And the Inhibition (Bos taurus [2])?
Answer: The Inhibition was 93%.

Question: And the IC50 (KB 3-1)?
Answer: Its IC50 is 17 nM.

Question: What about the Inhibition (Bos taurus [3]) of the same compound?
Answer: The Inhibition was 60%.

Question: And the IC50 (KB85 (Homo sapiens))?
Answer: The IC50 was 19 nM.

Question: Which results are given for `CN[C@@H](C(=O)N[C@H](C(=O)N(C)[C@H](/C=C(\C)C(=O)O)C(C)C)C(C)(C)C)C(C)(C)c1cccc(C)c1`?
Answer: IC50 (KB [1]): 446 nM; Inhibition (Bos taurus [2]): 89%; IC50 (KB 3-1): 7.9 nM; Inhibition (Bos taurus [3]): 88%; IC50 (KB85 (Homo sapiens)): 19.9 nM

Question: With `CN[C@H](C(=O)N[C@H](C(=O)N(C)[C@H](/C=C(\C)C(=O)O)C(C)C)C(C)(C)C)C(C)(C)c1cc(C)cc(C)c1` as the compound, how does the IC50 (KB [1]) read?
Answer: Its IC50 is 44 nM.

Question: What about the Inhibition (Bos taurus [2]) of the same compound?
Answer: The Inhibition was 88%.

Question: And the IC50 (KB 3-1)?
Answer: Its IC50 is 0.55 nM.

Question: What about the Inhibition (Bos taurus [3]) of the same compound?
Answer: The Inhibition was 85%.

Question: What about the IC50 (KB85 (Homo sapiens)) of the same compound?
Answer: The IC50 was 1.23 nM.

Question: For `CCc1cccc(C(C)(C)[C@H](NC)C(=O)N[C@H](C(=O)N(C)[C@H](/C=C(\C)C(=O)O)C(C)C)C(C)(C)C)c1`, which IC50 (KB [1]) is on record?
Answer: Its IC50 is 62 nM.

Question: And the Inhibition (Bos taurus [2])?
Answer: Its Inhibition is 90%.

Question: And the IC50 (KB 3-1)?
Answer: The IC50 was 0.79 nM.

Question: What about the Inhibition (Bos taurus [3]) of the same compound?
Answer: Its Inhibition is 88%.

Question: And the IC50 (KB85 (Homo sapiens))?
Answer: The IC50 was 1.8 nM.

Question: With `CN[C@H](C(=O)N[C@H](C(=O)N(C)[C@H](/C=C(\C)C(=O)O)C(C)C)C(C)(C)C)C(C)(C)c1cccc(C(C)=O)c1` as the compound, how does the IC50 (KB [1]) read?
Answer: Its IC50 is 370 nM.

Question: What about the Inhibition (Bos taurus [2]) of the same compound?
Answer: The Inhibition was 87%.

Question: What about the IC50 (KB 3-1) of the same compound?
Answer: Its IC50 is 1.9 nM.

Question: And the Inhibition (Bos taurus [3])?
Answer: Its Inhibition is 93%.

Question: What about the IC50 (KB85 (Homo sapiens)) of the same compound?
Answer: Its IC50 is 5.8 nM.

Question: How did the IC50 (KB [1]) turn out when `CN[C@@H](C(=O)N[C@H](C(=O)N(C)[C@H](/C=C(\C)C(=O)O)C(C)C)C(C)(C)C)C(C)(C)c1ccc(C)cc1` was run?
Answer: Its IC50 is 1070 nM.

Question: What about the Inhibition (Bos taurus [2]) of the same compound?
Answer: The Inhibition was 94%.

Question: And the IC50 (KB 3-1)?
Answer: Its IC50 is 17 nM.

Question: And the Inhibition (Bos taurus [3])?
Answer: The Inhibition was 95%.

Question: And the IC50 (KB85 (Homo sapiens))?
Answer: The IC50 was 27.5 nM.

Question: For `CN[C@H](C(=O)N[C@H](C(=O)N(C)[C@H](/C=C(\C)C(=O)O)C(C)C)C(C)(C)C)C(C)(C)c1cccc(F)c1`, which IC50 (KB [1]) is on record?
Answer: The IC50 was 77 nM.

Question: What about the Inhibition (Bos taurus [2]) of the same compound?
Answer: The Inhibition was 93%.

Question: What about the IC50 (KB 3-1) of the same compound?
Answer: Its IC50 is 1 nM.

Question: And the Inhibition (Bos taurus [3])?
Answer: The Inhibition was 103%.

Question: What about the IC50 (KB85 (Homo sapiens)) of the same compound?
Answer: Its IC50 is 1.8 nM.

Question: Which results are given for `CN[C@H](C(=O)N[C@H](C(=O)N(C)[C@H](/C=C(\C)C(=O)O)C(C)C)C(C)(C)C)C(C)(C)c1ccc(C)c(C)c1`?
Answer: Inhibition (Bos taurus [2]): 88%; MED (Mus musculus [4]): 0.2 mpk; MTD (Mus musculus [5]): >1 mpk; IC50 (KB 3-1): 0.4 nM; IC50 (KB [6]): 39 nM; Inhibition (Bos taurus [3]): 88%; IC50 (KB85 (Homo sapiens)): 1.13 nM

Question: Which IC50 (KB [1]) does the source give for `CCOC(=O)/C(C)=C/[C@H](C(C)C)N(C)C(=O)[C@@H](NC(=O)[C@H](NC)C(C)(C)c1cccc(C)c1)C(C)(C)C` here?
Answer: Its IC50 is 3000 nM.

Question: And the Inhibition (Bos taurus [2])?
Answer: Its Inhibition is 94%.

Question: What about the IC50 (KB 3-1) of the same compound?
Answer: The IC50 was 263 nM.

Question: What about the Inhibition (Bos taurus [3]) of the same compound?
Answer: Its Inhibition is 26%.

Question: And the IC50 (KB85 (Homo sapiens))?
Answer: Its IC50 is 1700 nM.

Question: For `CN[C@H](C(=O)N[C@H](C(=O)N(C)[C@H](/C=C(\C)C(=O)O)C(C)C)C(C)(C)C)C(C)(C)c1cccc(Cl)c1`, which IC50 (KB [1]) is on record?
Answer: The IC50 was 91 nM.

Question: And the Inhibition (Bos taurus [2])?
Answer: Its Inhibition is 88%.

Question: And the MED (Mus musculus [4])?
Answer: Its MED is 0.3 mpk.

Question: And the MTD (Mus musculus [5])?
Answer: The MTD was 3 mpk.

Question: And the Effect (Mus musculus [7])?
Answer: Its Effect is “Active”.

Question: What about the Effect (Mus musculus [8]) of the same compound?
Answer: Its Effect is “inactive”.

Question: And the IC50 (KB 3-1)?
Answer: Its IC50 is 1.14 nM.

Question: What about the Inhibition (Bos taurus [3]) of the same compound?
Answer: Its Inhibition is 91%.

Question: And the IC50 (KB85 (Homo sapiens))?
Answer: The IC50 was 3.2 nM.
